# Source: PubChem BioAssay (The Scripps Research Institute Molecular Screening Center)
# Compounds with a hit are over-represented: about 1.2% of the library has one in this group of screens.
# IDE cell inh = inhibitors of human insulin-degrading enzyme in cells. HEK cells, FAbetaB cleavage, fluorescence polarization. inhibition, % at 5.59 µM. 320,000 tested, 0.41% active. AID 434962;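 active means percent inhibition above the average of all tested compounds plus 3 SD, set per screening campaign, cut at about 16% in these data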;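 further: IDE supplied by intact live HEK cells; FP after avidin binding of uncleaved biotin substrate so inhibition keeps polarization high; 0% = DMSO wells and 100% = 60 µM reference IDE inhibitor Ii1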
# Target sequence (P14735 whole entry, looked up): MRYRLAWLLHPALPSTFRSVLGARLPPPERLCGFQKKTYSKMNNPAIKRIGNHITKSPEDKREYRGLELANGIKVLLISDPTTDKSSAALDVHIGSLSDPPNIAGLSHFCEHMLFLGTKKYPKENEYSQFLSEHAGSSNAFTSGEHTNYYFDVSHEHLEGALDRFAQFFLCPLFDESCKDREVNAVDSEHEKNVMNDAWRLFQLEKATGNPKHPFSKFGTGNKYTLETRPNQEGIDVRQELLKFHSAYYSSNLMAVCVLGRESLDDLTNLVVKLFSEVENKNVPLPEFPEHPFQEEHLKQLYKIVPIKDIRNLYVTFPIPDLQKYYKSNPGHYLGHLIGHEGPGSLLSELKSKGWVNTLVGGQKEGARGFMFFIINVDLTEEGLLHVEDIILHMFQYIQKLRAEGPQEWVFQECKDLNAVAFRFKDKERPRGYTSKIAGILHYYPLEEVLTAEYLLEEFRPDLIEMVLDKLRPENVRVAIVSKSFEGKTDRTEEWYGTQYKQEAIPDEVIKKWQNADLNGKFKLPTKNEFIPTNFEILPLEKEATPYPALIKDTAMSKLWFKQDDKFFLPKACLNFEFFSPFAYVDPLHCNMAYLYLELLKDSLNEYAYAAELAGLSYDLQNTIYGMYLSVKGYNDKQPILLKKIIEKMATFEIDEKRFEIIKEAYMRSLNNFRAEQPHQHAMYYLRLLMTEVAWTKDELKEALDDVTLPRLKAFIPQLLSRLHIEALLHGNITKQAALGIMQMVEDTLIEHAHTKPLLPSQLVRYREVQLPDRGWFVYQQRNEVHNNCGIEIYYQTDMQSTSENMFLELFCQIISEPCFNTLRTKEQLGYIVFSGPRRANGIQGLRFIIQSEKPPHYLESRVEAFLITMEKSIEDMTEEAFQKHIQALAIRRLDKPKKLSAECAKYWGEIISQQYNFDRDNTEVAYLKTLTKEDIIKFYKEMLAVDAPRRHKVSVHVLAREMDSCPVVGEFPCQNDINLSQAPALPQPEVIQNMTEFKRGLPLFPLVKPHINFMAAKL
# procasp3 activ = activates human procaspase-3. recombinant procaspase-3 D3A, Ac-DEVD-pNA absorbance 405 nm. activation, % at 8.5 µM. 330,000 tested, 0.11% active;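 active means activation above the mean of all tested compounds plus 3 SD, cut at about 21% in these data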;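 further: 0% = DMSO alone and 100% = DMSO wells spiked with extra 5 µM PC-3 D3A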
#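 Assay system – Procaspase-3 D3A mutant, all three cleavage aspartates alanine · Controls – DMSO-only low control, 5 µM PC-3 D3A high control · Schedule – 1 h compound preincubation, 2 h substrate hydrolysis at 25 °C · Signal – 405 nm absorbance of p-nitroaniline, reads at 0 and 120 min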
# proCasp7 act = activates human procaspase-7, counter-screen for procaspase-3 activators. recombinant procaspase-7, Ac-DEVD-pNA absorbance 405 nm; D23A/D198A/D206A triple mutant, cannot self-cleave; scale: DMSO 0, 5 µM enzyme 100. activation, % at 8.5 µM. 330,000 tested, 0.093% active. AID 463210;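 active means percent activation above the screen-wide mean plus 3 SD, cut at about 25% in these data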
#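 Detection: p-Nitroaniline absorbance at 405 nm, read at 0 and 120 min; system: Uncleavable procaspase-7 mutant enzyme; evaluation: % activation from two-timepoint absorbance difference, scaled to controls; times: 1 h enzyme–compound preincubation and 2 h substrate reaction, both 25 °C; buffer or medium: Zinc-free HEPES pH 7.4 with 300 mM NaCl, 0.01% Triton X-100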
# TPT1 inh = inhibitors of Candida albicans tRNA 2'-phosphotransferase TPT1. recombinant caTPT1, FP RNA substrate dephosphorylation. inhibition, % at 5 µM. 300,000 tested, 0.81% active. AID 1962;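 active means inhibition above the mean of all tested compounds plus 3 SD, set per screening campaign, cut at about 24% in these data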;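 further: plate controls were DMSO alone for no effect and ferristatin control at 100 nM for full effect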
# IDE act = IDE (human) activation, cell-based | P14735 | HEK cells, FAbeta-B cleavage, fluorescence polarization; 0% vehicle, 100% cell-free pure enzyme wells | activation, % at 5.96 µM | 340,000 tested, 0.073% active | AID 493087;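 active means activation above the mean of all tested compounds plus 3 SD, set per screening campaign, cut at about 17% in these data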
# caTPT1 confirm = confirmation of Candida albicans TPT1 inhibitors. shares compounds with TPT1 inh. recombinant caTPT1, fluorescence polarization, RNase T1 coupled. inhibition, % at 5 µM. 2,400 tested, 74% active. AID 2149;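 active means inhibition above the primary screen limit, the mean inhibition of all tested compounds plus 3 SD, cut at about 25% in these data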
# RNase T1 counter = blocks Aspergillus oryzae RNase T1, a TPT1 counter-screen; shares compounds with TPT1 inh; RNase T1 cleavage, fluorescence polarization, 1536-well; inhibition, % at 5 µM; 2,400 tested, 83% active;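 active means inhibition above the solvent-only control well mean plus 3 SD, limit set per screening run, cut at about 23% in these data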;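 further: plate controls were DMSO wells with enzyme for no effect and wells without RNase T1 for full effect; inhibitors block cleavage so intact labeled substrate keeps polarization high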
# * hit, by the source's call; / = no result shown.
SMILES,IDE cell inh,procasp3 activ,proCasp7 act,TPT1 inh,IDE act,caTPT1 confirm,RNase T1 counter
CC(NC(=O)CC1Nc2ccccc2NC1=O)c1ccccc1 (stereo not drawn),2,1,5,30*,7,39*,52*
CC(C)(C)CC(=O)Nc1nn[nH]n1,1,3,-1,27*,3,6,10
COc1ccc(C)cc1NC(=O)c1ccc([N+](=O)[O-])cc1[N+](=O)[O-],5,-9,-1,-2,6,/,/
CCc1ccccc1C1=CC(=O)C[C@H](c2ccc(OC)cc2)C1,-3,1,15,/,3,/,/
CC(=O)Nc1ccc(NC(=O)c2c(C)nn(Cc3ccccc3Cl)c2C)cc1,1,1,10,-2,4,/,/
COc1ccc2cc(C(=O)N/N=C/c3sc4ccccc4c3O)ccc2c1,14,5,6,136*,-25,135*,126*
NC(=S)c1cc2ccc(O)cc2oc1=O,/,/,/,/,-5,/,/
COC(=O)[C@@H]1C[C@@H]2CC[C@@H](O)C[C@@H]2N1Cc1ccccc1OS(=O)(=O)c1ccc(C)cc1,1,-5,-1,34*,3,37*,48*
Brc1cc2ccccc2[n+](Cc2ccccc2)c1,0,5,-5,-3,3,/,/
COc1ccccc1N1C(=O)S/C(=C\c2ccc(C)s2)C1=O,2,8,-2,34*,2,38*,53*
COc1cc(/C=N/Nc2snc(SC)c2C#N)ccc1O,3,-5,0,1,3,/,/
COCCCn1c(=O)/c(=C\c2cccc(OC)c2OC)s/c1=C(/C#N)C(=O)Nc1ccc(C(=O)O)cc1,-3,-8,-13,62*,-6,73*,87*
CCOC(=O)C1=C(C)N=c2s/c(=C\c3ccc(OCC(=O)O)cc3)c(=O)n2C1c1ccc(Cl)cc1 (stereo not drawn),/,/,/,/,-9,/,/
O=C(O)C(=O)/C(=C\c1ccsc1)c1ccc2ccccc2n1,3,19,13,0,6,/,/
C/C(=N/Nc1nc(-c2ccccc2F)nc2ccccc12)c1ccccc1O,5,-12,-19,32*,-9,36*,51*
Cc1ccc2c(CC(=O)NCCc3ccc(S(N)(=O)=O)cc3)coc2c1,-1,0,3,-3,2,/,/
O=S(=O)(O)c1ccc(N2N=C(c3ccccc3)CC2c2ccccc2)cc1 (stereo not drawn),2,12,7,-3,-2,/,/
Cc1nnc(-c2cccc(Br)c2)c2cn(-c3cccc(Br)c3)nc12,7,0,6,47*,1,79*,84*
CC(c1ccccc1)C1CC(=O)N(c2cc(Cl)ccn2)C1=O (stereo not drawn),1,-2,-3,-1,-2,/,/
O=C(CC1Nc2ccccc2NC1=O)c1ccccc1 (stereo not drawn),10,-11,-1,73*,/,62*,73*
N#Cc1cc2c(ccc3ccccc32)oc1=O,3,3,7,-9,5,/,/
Cn1c(N)c(C(=O)CSc2nc(N)cc(=O)[nH]2)c(=O)n(C)c1=O,3,6,-8,1,-6,/,/
O=C(/C=C/c1cn(CC(O)CN2CCCCC2)c2ccccc12)c1cccs1 (stereo not drawn),11,-17,-20,64*,-11,65*,72*
Cn1ncc(Br)c1C(=O)N1CCCCCC1,-4,-8,0,0,-3,/,/
O=C(NNC(=S)NC(=O)c1cccnc1)c1ccc(Cl)cc1,0,-3,-14,6,1,/,/
SMILES,IDE cell inh,procasp3 activ,proCasp7 act,TPT1 inh,IDE act,caTPT1 confirm,RNase T1 counter
COc1ccc(C2CC(c3c(O)cc(C)oc3=O)=NCCS2)c(OC)c1 (stereo not drawn),7,-14,-27,42*,-4,5,12
COc1cc(/C=N\NC(=O)c2ccc(-c3ccccc3)cc2)cc(OC)c1OC(C)=O,/,/,/,/,-13,/,/
Cc1cc(Br)ccc1OCCN1CC(C)OC(C)C1 (stereo not drawn),4,-6,5,48*,4,10,12
CN(Cc1ccccc1)C1=CC(=[N+]2CCCCC2)CC(C)(C)C1,-5,4,-1,-1,1,/,/
Cc1cc2oc3ccc(NCCCn4ccnc4)cc3c(=O)c2cc1C,7,-10,-18,55*,-8,64*,73*
Cc1ccc2c(nc3s/c(=C\c4ccc(-c5ccccc5C(=O)O)o4)c(=O)n32)c1C,2,-10,-8,116*,-5,138*,130*
CCOc1ccccc1NC(=O)CSc1nc(N)c(C#N)cc1C#N,-2,-7,4,21,3,/,/
CC(NCC(=O)Nc1ccccc1C(=O)NC1CC1)c1ccc(F)cc1F (stereo not drawn),2,4,8,/,-1,/,/
Cc1cc(O)c2c(c1)C(=O)c1cc(O)cc(O)c1C2=O,-5,6,4,27*,-4,44*,61*
S=C(Nc1ccc(Cl)cc1)N(CCCN1CCOCC1)Cc1cccs1,3,-6,-8,57*,3,4,5
COc1cccc(CN2CC(C(=O)N3CCCO3)CCC2=O)c1 (stereo not drawn),4,10,12,-2,-1,/,/
CC(=O)Nc1ccc(S(=O)(=O)Nc2nc3ccccc3nc2Nc2ccc(S(N)(=O)=O)cc2)cc1,2,1,-5,-1,4,/,/
COCCn1c(N)c(C(=O)NCC2CCCO2)c2nc3ccccc3nc21 (stereo not drawn),-1,-11,-22,-3,-6,/,/
Cc1cc(/C=C2\SC(=S)NC2=O)c(C)n1-c1cccc(O)c1,13,-23,-9,90*,-6,85*,98*
COc1ccc(N2C(=O)CC3(CCCC3)CC2=O)cc1,-6,8,5,1,-2,/,/
CCCN(CCC)CC(O)Cn1cc(/C=C/C(=O)c2ccccc2)c2ccccc21 (stereo not drawn),/,/,/,/,4,/,/
CC(C)CC1C(C#N)=C(N)SC(N)=C1C#N,13,-4,-11,70*,-7,87*,95*
Nc1nc(N)c2[nH]c(-c3ccccc3)nc2n1,/,/,/,/,6,/,/
C/C(=N\NC(=O)c1c(C)nc2ccccn12)c1ccccc1F,6,7,2,-3,-5,/,/
Cc1ccc(C(=O)NCCn2c(N)c(C#N)c3nc4ccccc4nc32)cc1,3,-6,-4,36*,-2,49*,55*
